Measured values as given in ChEMBL document CHEMBL1151774, “Synthesis and biological evaluation of new N-linked 5-triazolylmethyl oxazolidinones” (Eur J Med Chem, 2008).
In brackets after ≈: the same amount, converted by molar mass.

Experiments:
Rattus norvegicus [1] = experiment: (§1) AUC (0 to infinity) in Sprague-Dawley rat at 10 mg/kg, po; assay type: ADME, organism-based, Plasma; design: time infinity, dose 10 mg/kg, route oral; details: in vivo
Summary of the method: (§2)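 Single dose given orally (10 or 50 mg/kg) or intravenously (10 mg/kg). Serial 300 µL blood samples were taken from the retrobulbar vein. Plasma was quantified by LC-MS. Parameters came from mean plasma concentration by non-compartmental analysis. F is absolute oral bioavailability, assuming linear pharmacokinetics.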

Streptococcus pneumoniae = experiment: Antimicrobial activity against sStreptococcus pneumoniae after 16 to 18 hrs by agar dilution method; assay type: functional
Enterococcus faecalis = experiment: Antimicrobial activity against Enterococcus faecalis after 16 to 18 hrs by agar dilution method; assay type: functional
[2] = Elimination half life in Sprague-Dawley rat at 10 mg/kg, po; assay type: ADME, organism-based; design: dose 10 mg/kg, route oral; details: in vivo, read-out: beta t1/2 (converted); summary of the method: as §2
Rattus norvegicus [3] = experiment: (§3) AUC (0 to infinity) in Sprague-Dawley rat at 50 mg/kg, po; assay type: ADME, organism-based, Plasma; design: time infinity, dose 50 mg/kg, route oral; details: in vivo; summary of the method: as §2
[4] = AUC (0 to infinity) in Sprague-Dawley rat at 10 mg/kg, iv; assay type: ADME, organism-based; design: time infinity, dose 10 mg/kg, route intravenous; details: plasma; summary of the method: as §2
[5] = Elimination half life in Sprague-Dawley rat at 50 mg/kg, po; assay type: ADME, organism-based; design: dose 50 mg/kg, route oral; details: in vivo, read-out: beta t1/2 (converted); summary of the method: as §2
[6] = Cmax in Sprague-Dawley rat at 50 mg/kg, po; assay type: ADME, organism-based; design: dose 50 mg/kg, route oral; details: in vivo; summary of the method: as §2
[7] = Elimination half life in Sprague-Dawley rat at 10 mg/kg, iv; assay type: ADME, organism-based; design: dose 10 mg/kg, route intravenous; details: in vivo, read-out: beta t1/2 (converted); summary of the method: as §2
Staphylococcus aureus [8] = experiment: Antimicrobial activity against Staphylococcus aureus ATCC 29213 after 16 to 18 hrs by agar dilution method; assay type: functional
Staphylococcus aureus [9] = experiment: Antimicrobial activity against methicillin-susceptible Staphylococcus aureus after 16 to 18 hrs by agar dilution method; assay type: functional
[10] = Tmax in Sprague-Dawley rat at 50 mg/kg, po; assay type: ADME, organism-based; design: dose 50 mg/kg, route oral; details: in vivo; summary of the method: as §2
Staphylococcus aureus [11] = experiment: Antimicrobial activity against methicillin-resistant Staphylococcus aureus after 16 to 18 hrs by agar dilution method; assay type: functional
[12] = Tmax in Sprague-Dawley rat at 10 mg/kg, po; assay type: ADME, organism-based; design: dose 10 mg/kg, route oral; details: in vivo; summary of the method: as §2
[13] = Oral bioavailability in Sprague-Dawley rat at 10 mg/kg; assay type: ADME, organism-based; details: in vivo; summary of the method: as §2
[14] = Cmax in Sprague-Dawley rat at 10 mg/kg, po; assay type: ADME, organism-based; design: dose 10 mg/kg, route oral; details: in vivo; summary of the method: as §2
[15] = Clearance in Sprague-Dawley rat at 10 mg/kg, iv; assay type: ADME, organism-based; design: dose 10 mg/kg, route intravenous; details: in vivo; summary of the method: as §2
Staphylococcus aureus [16] = experiment: Antimicrobial activity against methicillin-resistant Staphylococcus aureus 05-2 infected in iv dosed KunMing SPF mouse; assay type: functional
Summary of the method: (§4)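 Mice given a lethal systemic infection by intraperitoneal injection of the MLD inoculum of MRSA 05-2. Compound dosed orally or by i.v. injection in 0.9% NaCl immediately and 4 h post-infection. ED50 (dose curing 50% of infected mice) calculated by the Bliss method on day 7 post-infection, with 95% confidence ranges.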

Staphylococcus aureus [17] = experiment: Antimicrobial activity against methicillin-resistant Staphylococcus aureus 05-2 infected in po dosed KunMing SPF mouse; assay type: functional; summary of the method: as §4
[18] = as §1; assay type: ADME, organism-based, Plasma; design: time infinity, dose 10 mg/kg, route oral; details: Sprague-Dawley, plasma; summary of the method: as §2
[19] = as §3; assay type: ADME, organism-based, Plasma; design: time infinity, dose 50 mg/kg, route oral; details: Sprague-Dawley, plasma; summary of the method: as §2
[20] = Clearance in Sprague-Dawley rat at 10 mg/kg, po; assay type: ADME, organism-based; design: dose 10 mg/kg, route oral; details: in vivo; summary of the method: as §2
[21] = Clearance in Sprague-Dawley rat at 50 mg/kg, po; assay type: ADME, organism-based; design: dose 50 mg/kg, route oral; details: in vivo; summary of the method: as §2
Staphylococcus aureus [22] = experiment: Antimicrobial activity against methicillin-resistant Staphylococcus aureus 05-2 infected in sc dosed KunMing SPF mouse; assay type: functional

Structure (SMILES)	MIC (Streptococcus pneumoniae)	MIC (Enterococcus faecalis)	MIC (Staphylococcus aureus [8])	MIC (Staphylococcus aureus [9])	MIC (Staphylococcus aureus [11])	ED50 (Staphylococcus aureus [16])	further results
O=C1O[C@@H](Cn2ccnn2)CN1c1ccc(N2CCN(Cc3ccc([N+](=O)[O-])o3)CC2)c(F)c1	0.03 µg/mL (≈ 0.0636 µM)	0.25 µg/mL (≈ 0.53 µM)	0.06 µg/mL (≈ 0.127 µM)	0.06 µg/mL (≈ 0.127 µM)	0.06 µg/mL (≈ 0.127 µM)	–	AUC (Rattus norvegicus [1]): 19400 ng·h/mL; half-life [2]: 1.51 h; AUC (Rattus norvegicus [3]): 139000 ng·h/mL; AUC(0-inf) [4]: 18900 ng·h/mL; half-life [5]: 1.66 h; Cmax [6]: 16900 ng/mL; half-life [7]: 1.18 h; Tmax [10]: 0.5 h; Tmax [12]: 0.25 h; bioavailability [13]: 103%; Cmax [14]: 5440 ng/mL; clearance [15]: 16.2 mL/min/kg
O=C1O[C@@H](Cn2ccnn2)CN1c1ccc(N2CCN(Cc3cccs3)CC2)c(F)c1	0.06 µg/mL (≈ 0.136 µM)	2 µg/mL (≈ 4.52 µM)	0.06 µg/mL (≈ 0.136 µM)	0.06 µg/mL (≈ 0.136 µM)	0.06 µg/mL (≈ 0.136 µM)	–	–
O=C1O[C@@H](Cn2ccnn2)CN1c1ccc(N2CCN(Cc3ccco3)CC2)c(F)c1	0.5 µg/mL (≈ 1.17 µM)	0.5 µg/mL (≈ 1.17 µM)	0.06 µg/mL (≈ 0.141 µM)	0.06 µg/mL (≈ 0.141 µM)	0.5 µg/mL (≈ 1.17 µM)	12 mg/kg	ED50 (Staphylococcus aureus [17]): 12.3 mg/kg
O=C1O[C@@H](Cn2ccnn2)CN1c1ccc(N2CCN(Cc3ccoc3)CC2)c(F)c1	0.03 µg/mL (≈ 0.0703 µM)	0.5 µg/mL (≈ 1.17 µM)	0.008 µg/mL (≈ 0.0188 µM)	0.008 µg/mL (≈ 0.0188 µM)	0.03 µg/mL (≈ 0.0703 µM)	6.99 mg/kg	AUC(0-inf) [18]: 16400 ng·h/mL; half-life [2]: 2.76 h; AUC(0-inf) [19]: 85800 ng·h/mL; AUC(0-inf) [4]: 26200 ng·h/mL; half-life [5]: 8.6 h; CL/F [20]: 10.5 mL/min/kg; Cmax [6]: 10700 ng/mL; half-life [7]: 2.95 h; CL/F [21]: 8.86 mL/min/kg; Tmax [10]: 1.9 h; Tmax [12]: 0.88 h; ED50 (Staphylococcus aureus [17]): 7.47 mg/kg; bioavailability [13]: 62.7%; Cmax [14]: 3040 ng/mL; clearance [15]: 6.98 mL/min/kg
Nc1cccc(CN2CCN(c3ccc(N4C[C@H](Cn5ccnn5)OC4=O)cc3F)CC2)c1	0.5 µg/mL (≈ 1.11 µM)	0.5 µg/mL (≈ 1.11 µM)	0.25 µg/mL (≈ 0.554 µM)	0.25 µg/mL (≈ 0.554 µM)	0.5 µg/mL (≈ 1.11 µM)	–	–
O=C1O[C@@H](Cn2ccnn2)CN1c1ccc(N2CCN(Cc3cccnc3)CC2)c(F)c1	1 µg/mL (≈ 2.29 µM)	1 µg/mL (≈ 2.29 µM)	0.125 µg/mL (≈ 0.286 µM)	0.125 µg/mL (≈ 0.286 µM)	1 µg/mL (≈ 2.29 µM)	–	–
O=Cc1ccc(CN2CCN(c3ccc(N4C[C@H](Cn5ccnn5)OC4=O)cc3F)CC2)cc1	1 µg/mL (≈ 2.15 µM)	2 µg/mL (≈ 4.31 µM)	0.008 µg/mL (≈ 0.0172 µM)	1 µg/mL (≈ 2.15 µM)	0.25 µg/mL (≈ 0.538 µM)	–	–
Cc1ccsc1CN1CCN(c2ccc(N3C[C@H](Cn4ccnn4)OC3=O)cc2F)CC1	4 µg/mL (≈ 8.76 µM)	4 µg/mL (≈ 8.76 µM)	1 µg/mL (≈ 2.19 µM)	1 µg/mL (≈ 2.19 µM)	4 µg/mL (≈ 8.76 µM)	–	–
Cc1ccc(CN2CCN(c3ccc(N4C[C@H](Cn5ccnn5)OC4=O)cc3F)CC2)o1	2 µg/mL (≈ 4.54 µM)	2 µg/mL (≈ 4.54 µM)	0.125 µg/mL (≈ 0.284 µM)	0.125 µg/mL (≈ 0.284 µM)	1 µg/mL (≈ 2.27 µM)	–	–
O=C1O[C@@H](Cn2ccnn2)CN1c1ccc(N2CCN(Cc3ccsc3)CC2)c(F)c1	0.5 µg/mL (≈ 1.13 µM)	1 µg/mL (≈ 2.26 µM)	0.06 µg/mL (≈ 0.136 µM)	0.06 µg/mL (≈ 0.136 µM)	1 µg/mL (≈ 2.26 µM)	–	–
CC(=O)NC[C@H]1CN(c2ccc(N3CCOCC3)c(F)c2)C(=O)O1 [LINEZOLID]	–	–	0.5 µg/mL (≈ 1.48 µM)	0.5 µg/mL (≈ 1.48 µM)	1 µg/mL (≈ 2.96 µM)	8.45 mg/kg	ED50 (Staphylococcus aureus [17]): 8.45 mg/kg
CN[C@H](CC(C)C)C(=O)N[C@H]1C(=O)N[C@@H](CC(N)=O)C(=O)N[C@H]2C(=O)N[C@H]3C(=O)N[C@H](C(=O)N[C@H](C(=O)O)c4cc(O)cc(O)c4-c4cc3ccc4O)[C@H](O)c3ccc(c(Cl)c3)Oc3cc2cc(c3O[C@@H]2O[C@H](CO)[C@@H](O)[C@H](O)[C@H]2O[C@H]2C[C@](C)(N)[C@H](O)[C@H](C)O2)Oc2ccc(cc2Cl)[C@H]1O [VANCOMYCIN]	1 µg/mL (≈ 0.69 µM)	1 µg/mL (≈ 0.69 µM)	0.125 µg/mL (≈ 0.0863 µM)	0.125 µg/mL (≈ 0.0863 µM)	–	6.54 mg/kg	ED50 (Staphylococcus aureus [22]): 6 mg/kg
